# Screening data from PubChem BioAssay.
# The full list was thinned out, with hits kept by preference.
# H69AR growth 86K: blocks growth of human H69AR lung tumor cells. AID 598. viability, % at 10 µM. 85,000 tested, 6% active. H69AR lung tumor viability, ATP luminescence, 72 h; stronger effect = lower value;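 active = viability at or below 40%; inactive = viability above 40%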;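 note: multidrug resistant small cell line overexpressing MRP-1 efflux transporter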
# HUVEC inhibit: human endothelial cell proliferation inhibition | HUVEC proliferation, CellTiter-Glo luminescence, 72 h; stronger effect = lower value | viability, % at 10 µM (by protocol) | 86,000 tested, 1.1% active;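 active = viability at or below 30%; inactive = viability above 30%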
# HCT116 PTEN-null: growth suppressors of cells with PTEN tumor suppressor deletion; viability, % at 10 µM; 140,000 tested, 1.2% active; HCT116 PTEN-null viability, CellTiter-Glo, 60 h; stronger effect = lower value; AID 827;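 active = viability at or below a set limit, 4 SD under the median of all tested compounds, cut at about 3.7% in these data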;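 note: PTEN knockout HCT116 line with beta catenin targeted HCT116 as companion control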
# Lung fibro prol: blocks proliferation of human lung fibroblasts; viability, % at 10 µM; 85,000 tested, 1.1% active; AID 719; LL 47 human lung fibroblast viability, ATP luminescence; stronger effect = lower value;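 active = viability at or below 50% in the single dose screen; inactive = viability above 50%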;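 note: compound exposure lasted 72 h before the ATP readout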
#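 Test system: LL 47 human lung fibroblasts / Quantity: 1,150 cells in each well / Medium: IMEM growth medium with 15% fetal bovine serum / Incubation: 72 h compound exposure at 37 °C after overnight plating / Detection: CellTiter-Glo luminescence measuring cellular ATP / Read-out: % viability versus median cells-only luminescence / Benchmarks: cell-only wells, no compound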
# HCT116 bCat-KO: beta-catenin-lacking colon tumor cell growth suppression | AID 818 | HCT116 beta-catenin knockout viability, CellTiter-Glo, 60 h; stronger effect = lower value | viability, % at 10 µM | 140,000 tested, 1.5% active;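 active = viability at or under a set limit, the compound median less 4 SD, cut at about 6% in these data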
# A number is an active result; - = inactive; . = not tested or not shown.
SMILES,H69AR growth 86K,HUVEC inhibit,HCT116 PTEN-null,Lung fibro prol,HCT116 bCat-KO
COc1cc(NS(=O)(=O)c2ccc(OC)c(C)c2C)c(OC)cc1Cl,22.4,-,-,-,-
CC1(C)Nc2ccc(O)cc2-c2c1ssc2=S,-,27,-,-,-
CCn1c(/C=C/Nc2ccccc2)[n+](CC)c2cc(Cl)c(Cl)cc21,.,.,1.3,.,1.5
COc1ccc(C2Nc3ccc4ccccc4c3-c3c2c(=O)oc2ccccc32)cc1 (stereo unspecified),.,.,1.5,.,3.2
CCOC(=O)c1sc(=NC(=O)c2ccc(OC)c(OC)c2)n(C)c1C,20,-,-,-,-
COC(=O)C[N+](C)(C)CC#Cc1ccccc1,.,.,-,.,-
O=C(CC1CCCCC1)c1c(O)c2ccccc2oc1=O,-,3.2,-,-,-
COc1ccc(CCN2C(=O)C3CC(C)=C(C)CC3C2=O)cc1OC (stereo unspecified),-,-,-,-,-
CN(C)c1nc(-c2ccccc2)nc(-c2ccc(Cl)cc2)c1C#N,32,-,-,-,-
COc1ccc(C(=O)Nc2cccc(-c3cc4ccccc4oc3=O)c2)cc1[N+](=O)[O-],.,.,-,.,-
CCCCCn1c(=S)[nH]c2ncccc2c1=O,-,-,-,-,-
Cc1nn(Cc2ccc(F)cc2)c(C)c1NC(=O)c1cc(-c2ccc3c(c2)OCO3)on1,-,-,-,-,-
CCC(C)C(NC(=O)C1CCC(C)CC1)C(=O)NCc1ccccn1 (stereo unspecified),.,.,-,.,-
CC(C)CNC(=O)COc1cccc(C(=O)NCc2ccccc2)c1,.,.,-,.,-
CN(C)C=Nc1ncc2c3ccccc3n(CCN(C)C)c2c1C#N,-,-,-,-,-
CCN(NC(=O)C(O)(c1ccccc1)c1ccccc1)C(=O)c1ccccc1,.,.,-,.,-
CCn1c(SCc2ccc(C#N)cc2)nnc1-c1ccc(S(=O)(=O)N2CCCCC2)cc1,34,-,-,-,-
CCOc1ccccc1NC(=O)/C=C/c1ccccc1[N+](=O)[O-],.,.,-,.,-
c1ccc(C2C3=C(Nc4ncnn42)c2ccccc2CCC3)cc1 (stereo unspecified),-,-,-,-,-
CC1=C(C(=O)Nc2cc(-c3cccc(F)c3)[nH]n2)C2(CCCCC2)OC1=O,32,-,-,-,-
c1ccc(CNc2ncnc3c2cnn3-c2ccccc2)cc1,26,-,-,-,-
Cc1ccc(-n2[nH]c(C)c(C=Nc3ccc(S(=O)(=O)N4CCOCC4)cc3)c2=O)c(C)c1,.,.,-,.,-
COc1ccc(-c2cc(C(=O)Nc3ccc(Cl)cc3Cl)c3ccccc3n2)cc1OC,.,.,-,.,5.4
Cc1nn(-c2ccccn2)c2c1-c1nc(N3CCOCC3)ncc1CC2,10,-,-,-,-
O=C(CSc1nnc(CCCO)n1-c1ccccc1)Nc1nccs1,-,-,-,-,-
SMILES,H69AR growth 86K,HUVEC inhibit,HCT116 PTEN-null,Lung fibro prol,HCT116 bCat-KO
CCOc1ccc(-n2nnnc2-c2nc3ccccc3s2)cc1,.,.,3.1,.,3.3
Cn1cc([N+](=O)[O-])c(C(=O)Nc2ccc(Br)cn2)n1,.,.,1.4,.,2.7
CCOC(=O)c1ccc(N=Cc2nc(-c3ccccc3)oc2OC(C)=O)cc1,18.9,-,-,-,-
O=c1cc(-c2c(F)c(F)c(F)c(F)c2F)oc2c(F)c(F)c(F)c(F)c12,1.0,1.6,1.5,17,1.6
Cc1ccc(/C=N\NC(=O)C2CN(S(=O)(=O)c3ccccc3)CCN2S(=O)(=O)c2ccccc2)cc1 (stereo unspecified),.,.,-,.,-
COc1ccccc1-n1cnc(N)c1C(C)=O,-,-,-,-,-
COc1ccccc1N/C(N)=N/c1nc(CSc2ccc(C)cc2)cc(=O)[nH]1,23,-,-,.,-
CCCCN(CCCC)c1nc(OC)nc(-n2nnc(C(C)=O)c2C)n1,37,-,-,-,-
Cc1c(C(=O)OC2CCCC2)[nH]c2c1C(=O)CC(c1ccco1)C2 (stereo unspecified),28,-,-,-,-
CC(=O)n1cc(Nc2ccccc2C(=O)O)c2ccccc21,-,-,-,-,-
COc1ccc(NC(=O)[C@@H](NC(=O)c2ccccc2)C(C)C)cc1S(=O)(=O)N1CCCCC1,.,.,-,.,-
O=C(Oc1ccc2c3c(c(=O)oc2c1)CCC3)c1ccccc1[N+](=O)[O-],.,.,-,.,-
CCNc1nc(N)c(C(=O)c2ccc(Cl)s2)s1,28.5,-,-,-,-
CCCCNC(=S)Nc1cc([N+](=O)[O-])ccc1C,.,.,-,.,-
CCOCCCNC(=O)C(c1ccc(C)cc1)N(Cc1cccs1)C(=O)CNC(C)=O (stereo unspecified),.,.,-,.,-
N#C/C(=C\c1ccc(Sc2nc3ccccc3[nH]2)o1)c1ccccc1,33,-,-,-,-
O=C(O)CC(NC(=O)C1c2ccccc2Oc2ccccc21)c1ccc(Cl)cc1 (stereo unspecified),.,.,-,.,-
